From PubChem
T cell HTS: modulators of CD8 T cell-vesicle binding, primary screen, mouse 2C CD8+ T cells, flow cytometry. 330,000 compounds, 0.068% hits. 2C CD8+ T cell-vesicle binding; hits give low values. response (vesicle binding), % at 7 µM;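 active = response, share of CD8 T cells binding vesicles, and their 90th percentile fluorescence all below set limits, cut at about 80% in these data, passing the limit was not always enough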;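 note: values below 100% mean blocked vesicle binding to the CD8+ T cells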
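Read-out – percent CD8+ FL2 mean versus row control · System – murine 2C transgenic CD8+ T lymphocytes · Times – 1.5 h cell–vesicle binding at 37 °C, then 20 min icy labelling · Control set – naked vesicles low, QL9 vesicles with vehicle high · Detection – cytometric PE anti-B7-1 and Alexa647 anti-CD8 signals after 1% paraformaldehyde fixation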
NR2E3 ag-1: NR2E3 agonists in two-hybrid cells, primary screen, cell-based, luminescence, CHO-S, Gal4-NCOR/VP16-NR2E3; Photoreceptor-specific nuclear receptor (Homo sapiens), Q9Y5X4; luciferase; inhibition of corepressor binding, % at 3.98 µM; 360,000 compounds, 0.35% hits; AID 602229, 2012;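 active = inhibition above the mean of all tested compounds plus 3 SD, cut at about 70% in these data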;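 note: 0% = DMSO with NR2E3 transfected cells and 100% = cells lacking NR2E3 construct; higher means lower luciferase signal from less NR2E3 corepressor binding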
Target sequence (Q9Y5X4 whole entry, looked up, the tested form may be a part): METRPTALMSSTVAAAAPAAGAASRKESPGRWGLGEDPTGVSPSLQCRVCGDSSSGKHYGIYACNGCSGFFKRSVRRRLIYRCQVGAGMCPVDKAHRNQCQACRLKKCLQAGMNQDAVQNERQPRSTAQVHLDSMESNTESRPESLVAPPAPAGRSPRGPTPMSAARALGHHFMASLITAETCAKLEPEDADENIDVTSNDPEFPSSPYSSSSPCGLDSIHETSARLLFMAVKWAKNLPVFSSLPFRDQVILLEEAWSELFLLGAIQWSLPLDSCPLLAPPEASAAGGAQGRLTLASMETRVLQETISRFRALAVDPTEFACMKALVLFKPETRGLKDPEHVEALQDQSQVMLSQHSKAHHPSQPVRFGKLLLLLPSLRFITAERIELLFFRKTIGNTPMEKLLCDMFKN
FXN GAA850 act: FXN promoter activators, primary screen, cell-based, luciferase luminescence, HEK293 lucGAA850. AID 540364, 2011. 360,000 compounds, 0.56% hits. HEK293 lucGAA850 FXN promoter luciferase reporter, 24 h; percent of 10 µM SAHA response. activation, % at 6 µM;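 active = activation above the average of all compounds screened plus 3 SD, cutoff fixed separately per campaign, cut at about 7.5% in these data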;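 note: 0% = DMSO wells and 100% = 10 µM SAHA wells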
NR2E3 ag-2: inhibitors of NR2E3-RetCOR corepressor binding, primary screen, NR2E3 agonist project, biochemical, TR-FRET, GST-NR2E3, biotin-RetCOR; 320,000 compounds, 0.12% hits; AID 2300, 2010; inhibition of corepressor binding, % at 4.78 µM; Photoreceptor-specific nuclear receptor (Homo sapiens), Q9Y5X4; 1536-well;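 active = percent inhibition above the cutoff of mean plus 3 SD of all tested compounds, set per screening campaign, cut at about 20% in these data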;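 note: 0% = DMSO wells and 100% = biotin wells as full block of FRET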
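Material: NR2E3–RetCOR corepressor complex / Amount: 1.35 nM GST-NR2E3 / Medium: Tris pH 7.5 / Compound: single nominal compound dose of 4.8 µM / Incubation: 5 h at 4 °C / Technique: TR-FRET, Eu(K)-anti-GST donor, streptavidin-D2 acceptor, ex 340, em 617/671 nm / Read-out basis: percent loss of FRET ratio relative to control wells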
Myeloid diff 2: induction of myeloid progenitor differentiation, primary screen, cell-based, flow cytometry, MLPCN library | ER-HoxA9 myeloid progenitors, lysozyme-GFP differentiation | calls only at 10 µM | 360,000 compounds, 1% hits | AID 624256, 2012;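 active = normalized GFP-positive differentiation at or above the plate's own cutoff, the solvent-only control mean plus 3 SD; inconclusive = no clear call, values can overlap the other calls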;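 note: cells exposed to compound for four days before flow analysis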
GAA30 counter: GAA30 FXN promoter activators, confirmation, counter-screen for GAA850 frataxin promoter activator project, cell-based, luminescence, HEK293, lucGAA30, triplicate | AID 588350, 2011 | shares compounds with FXN GAA850 act | activation, % at 6 µM | 1,900 compounds, 66% hits | HEK293 lucGAA30 FXN promoter luciferase, 24 h; DMSO = 0%, 5 µM ipriflavone = 100%;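 active = mean activation above the mean of solvent-only control wells plus 3 SD, cut at about 22% in these data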;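 note: counterscreen of GAA850 promoter hits where activity marks nonselective or luminescence artifacts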
FXN GAA850 conf: FXN GAA850 promoter activators in reporter cells, confirmation, cell-based, luminescence, HEK293 lucGAA850, triplicate; shares compounds with FXN GAA850 act; HEK293 lucGAA850 FXN promoter luciferase reporter, 24 h; 100% = activation by SAHA; activation, % at 6 µM; 1,900 compounds, 86% hits; AID 588351, 2011;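 active = mean activation above a set limit taken from the primary screen, cut at about 8% in these data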;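 note: 0% = DMSO wells and 100% = 10 µM SAHA wells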
* = called active by the depositor; i = inactive; ? = inconclusive; / = no result shown. This is a sample that favours compounds with a hit; in the whole collection about 2% have one here.

SMILES	T cell HTS	NR2E3 ag-1	FXN GAA850 act	NR2E3 ag-2	Myeloid diff 2	GAA30 counter	FXN GAA850 conf
COc1ccc(CCNCc2ccc(OCC(=O)N3CCCCC3)c(OC)c2)cc1OC	72	0	0	-6	i	/	/
CCc1sc(C(=O)Nc2ccc3c(c2)OCCO3)cc1Br	240	-147	8.0*	0	i	111*	41*
O=C(COC(=O)c1ccc(F)cc1F)Nc1ccc2c(c1)OCO2	/	12	2	/	i	/	/
Cc1nn(-c2nnc(NC3CCCCC3)nn2)c(C)c1Br	270	-93	8.6*	-1	i	124*	40*
CC(C)(C)c1ccc(S(=O)(=O)NC(=O)C2(C)CCN2C(=O)C2(c3ccccc3)CC2)cc1 (stereo not given)	/	-18	0	/	i	/	/
CCS(=O)(=O)N1Cc2ccccc2CC1C(=O)NCC12CC3CC(CC(C3)C1)C2 (stereo not given)	588	9	7.7*	-1	i	13	8.3*
O=C(NCc1cccs1)c1ccc(N2CCCCC2)nc1	301	-66	7.7*	1	i	86*	30*
COC(=O)C1=C(C(=O)OC)[C@]2([C@@H]3CC=CCN[C@@H](Cc4ccccc4)C(=O)N3Cc3ccccc3)C=C[C@H]1O2	/	-34	9.1*	/	i	1	7
COC(=O)CCC(C)C1CCC2C3C(OC(C)=O)CC4CC(O)CCC4(C)C3CC(O)C12C (stereo not given)	/	-18	0	/	i	/	/
O=C1CN(c2nc(-c3cccnc3)nc3sc4c(c23)CCCC4)CCN1	156	3	10*	8	i	13	21*
O=c1c(Cl)c(NCCCO)cnn1-c1nc2ccccc2[nH]1	137	-63	29*	-4	?	61*	54*
Nc1nc(-c2cccnc2)nc2sc3c(c12)CCCC3	127	-115	10*	0	i	108*	53*
Cc1ccc(Nc2nc(N)c([N+](=O)[O-])c(NCc3ccco3)n2)cc1C	i	-76	7.8*	0	i	92*	44*
Cc1ccc(NC(=O)Nc2ccc(Cl)cn2)cc1	/	-135	8.2*	/	i	94*	32*
OCCCNc1c2ccccc2nc2ccccc12	379	-37	13*	-4	i	-15	119*
O=C(Nc1nnc([C@@H]2C[C@H](O)[C@@H](CO)O2)s1)c1ccc(Oc2ccccc2)cc1	/	-32	0	/	i	/	/
CCCCC1(CO)C(=O)N(c2ccccc2)N(c2ccccc2)C1=O	105	-4	1	0	i	/	/
C[C@@H]1CN([C@H](C)CO)C(=O)CCCn2nncc2CO[C@@H]1CN(C)C(=O)c1ccncc1	/	0	0	/	i	/	/
CCOC(=O)Cn1nc(NC(=O)COc2ccc(F)cc2)cc1C	637	-11	-1	1	i	/	/
Cc1nn2c3ccccc3nc2c2ccccc12	307	-15	11*	3	i	75*	31*
NC(Cc1ccc(Cl)cc1)c1csc(NC(=O)Nc2ccccc2)n1 (stereo not given)	/	12	7.6*	/	i	14	11*
Clc1ccc2c(c1)-c1ccccc1C1=NCCN12	/	-25	33*	/	/	-1	139*
O=C(NNC(=S)Nc1ccccc1)Nc1ccccc1	153	-101	7.7*	-1	i	36*	11*
CN(C)C(=S)Oc1ccccc1C1(C)OCCO1	/	-19	0	/	i	/	/
CC1(C(=O)Nc2ccc3c(c2)OCCO3)CCN1C(=O)c1ccco1 (stereo not given)	/	3	0	/	i	/	/
SMILES	T cell HTS	NR2E3 ag-1	FXN GAA850 act	NR2E3 ag-2	Myeloid diff 2	GAA30 counter	FXN GAA850 conf
Cc1cc(Cl)c2oc(C(=O)N3CCOCC3)c(C)c2c1	/	-60	3	/	i	/	/
COc1ccc(COC(=O)C2=C(C)NC(=O)NC2c2ccc(O)c(OC)c2)cc1 (stereo not given)	357	-15	2	1	i	/	/
C=CCSc1nc(N)c2c(C)c(C)sc2n1	197	-39	8.2*	-3	i	55*	20*
COc1cc2sc3cc(NCC[C@@H]4CCCN4C)ccc3c(=O)c2cc1OC	225	-48	9.9*	/	?	83*	42*
O=C(Cn1ncc(Cl)c(Cl)c1=O)Nc1ccc2c(c1)OCO2	144	13	11*	5	?	8	12*
CC(NC(=O)c1cc2c(s1)CS(=O)(=O)C2)c1ccccc1 (stereo not given)	402	-10	1	-1	i	/	/
C(=N\Nc1ccccn1)/c1c[nH]c2ccccc12	522	-68	7.7*	1	i	76*	36*
CCOc1ccc(Nc2n[nH]c(=S)s2)cc1	195	-132	9.8*	-2	i	116*	32*
CCO/N=C/C1=C(O)C(C(=O)OC)C(C)(C)CC1=O (stereo not given)	295	15	2	-5	i	/	/
O=C(CSC1=NCCN1)Nc1cccc([N+](=O)[O-])c1	321	-12	9.5*	2	i	43*	22*
CCOc1ccccc1N1CC(C(=O)Nc2cc(S(=O)(=O)N3CCOCC3)ccc2OC(C)C)CC1=O (stereo not given)	/	-24	10*	/	i	16	7
COc1ccc([C@@H]2[C@@H]3C(=O)N(C(C)(C)C)C(=O)[C@@H]3[C@]3(C)C(=O)N(c4cccc(Br)c4)C(=O)N23)cc1	390	27	11*	1	i	10	7
Cc1ccc(C2(C)NC(=O)N(CC(=O)Nc3cc(S(=O)(=O)N4CCOCC4)ccc3OC(C)C)C2=O)cc1 (stereo not given)	/	-13	1	/	i	/	/
CCN(C[C@H]1N[C@@](CC)(C(=O)OC)[C@H]2C(=O)N(Cc3ccccc3)C(=O)[C@@H]12)S(=O)(=O)c1ccc(C)cc1	425	-17	10*	/	i	11	8.1*
COc1ccc(NC(=O)Cn2ncc(Cl)c(Cl)c2=O)cc1S(=O)(=O)N1CCOCC1	389	-8	7.8*	0	i	-27	16*
CCOC(=O)C1=CCN(S(=O)(=O)c2ccc(C)cc2)C1c1ccc(Cl)c(Cl)c1 (stereo not given)	/	-12	/	/	i	/	/
